The source of these data is ChEMBL document CHEMBL4732237, “Discovery of 4-alkoxy-2-aryl-6,7-dimethoxyquinolines as a new class of topoisomerase I inhibitors endowed with potent in vitro anticancer activity” (2021).

The subject of test [1] is ACHN. Put plainly: Growth inhibition of human ACHN cells incubated for 48 hrs by sulforhodamine B assay. The format is functional. In a few lines: (§1)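 NCI five-dose screen covering 0.01–100 µM, prepared as 10-fold or ½-log dilutions from DMSO stock. Cells in RPMI 1640 with 5% FBS were exposed for 48 h at 37 °C after 24 h preincubation. Adherent cells were fixed with TCA (final 10%) and suspension cells were settled before fixing. Stain was SRB, read at 515 nm. GI50 = 50% reduction in net protein increase versus control, with Tz taken at drug addition.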

Test [2] deals with SNB-75. Description: Growth inhibition of human SNB-75 cells incubated for 48 hrs by sulforhodamine B assay. The format is functional. The gist of the method:
(§2)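 NCI five-dose screen (0.01–100 µM; five concentrations plus control). Cells grown in RPMI 1640/5% FBS/2 mM L-glutamine and preincubated 24 h, with time-zero plates TCA-fixed. Drug exposure 48 h at 37 °C, followed by SRB protein staining and reading at 515 nm. GI50 is the concentration at [(Ti-Tz)/(C-Tz)]×100 = 50.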

In test [3] the test system is Hs-578T. Description: Growth inhibition of human HS-578T cells incubated for 48 hrs by sulforhodamine B assay. The format is functional. In a few lines:
as §1
(In general: In SRB staining, fixed cells bind dye roughly in proportion to their protein.)

For test [4], the system named is MCF7. Put plainly: Growth inhibition of human MCF7 cells incubated for 48 hrs by sulforhodamine B assay. In kind it is functional. In a few lines: as §1
The subject of test [5] is NCI-H322M. Description: Growth inhibition of human NCI-H322M cells incubated for 48 hrs by sulforhodamine B assay. The format is functional. In a few lines: as §2
In test [6] the test system is T47D. Put plainly: Growth inhibition of human T47D cells incubated for 48 hrs by sulforhodamine B assay. In kind it is functional. In a few lines:
(§3)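 NCI five-dose assay, with drug stocks in DMSO diluted in medium to five concentrations (10-fold or ½-log series). Cells in RPMI 1640/5% FBS were pre-incubated 24 h, and time-zero plates were TCA-fixed at drug addition. After 48 h at 37 °C, cells were TCA-fixed, SRB-stained and read at 515 nm. GI50 is from [(Ti-Tz)/(C-Tz)]×100 = 50, TGI from Ti = Tz, and LC50 from [(Ti-Tz)/Tz]×100 = -50.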

Test [7] addresses T1, DNA topoisomerase 1 (Homo sapiens) (UniProt P11387).
T1 sequence (whole entry): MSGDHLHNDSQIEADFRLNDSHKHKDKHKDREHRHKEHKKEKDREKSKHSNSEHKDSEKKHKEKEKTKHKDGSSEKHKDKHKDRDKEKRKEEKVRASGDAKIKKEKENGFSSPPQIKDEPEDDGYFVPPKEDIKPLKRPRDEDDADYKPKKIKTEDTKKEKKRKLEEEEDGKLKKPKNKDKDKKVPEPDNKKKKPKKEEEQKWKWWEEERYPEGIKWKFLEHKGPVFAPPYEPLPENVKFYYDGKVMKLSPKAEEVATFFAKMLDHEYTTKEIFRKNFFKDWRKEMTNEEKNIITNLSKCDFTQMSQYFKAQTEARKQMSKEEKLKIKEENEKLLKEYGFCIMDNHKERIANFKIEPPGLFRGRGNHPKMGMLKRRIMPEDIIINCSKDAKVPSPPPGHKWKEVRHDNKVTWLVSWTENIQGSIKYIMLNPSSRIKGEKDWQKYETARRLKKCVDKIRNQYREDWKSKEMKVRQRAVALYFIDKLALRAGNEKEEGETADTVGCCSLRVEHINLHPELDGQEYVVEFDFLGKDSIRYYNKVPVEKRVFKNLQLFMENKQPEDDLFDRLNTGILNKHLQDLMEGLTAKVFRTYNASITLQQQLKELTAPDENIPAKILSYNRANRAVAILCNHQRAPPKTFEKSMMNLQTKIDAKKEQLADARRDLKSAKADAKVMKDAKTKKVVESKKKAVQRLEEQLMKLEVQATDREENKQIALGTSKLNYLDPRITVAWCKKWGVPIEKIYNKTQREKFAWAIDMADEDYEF
Put plainly: Inhibition of recombinant human TOPO1 assessed as TOP1-DNA cleavage complexes at 1 uM using 3'-[32-P]-117 labeled bp DNA as substrate incubated for 30 mins by SDS-PAGE analysis relative to control.

Test [8] concerns U-251. Put plainly: Growth inhibition of human U-251 cells incubated for 48 hrs by sulforhodamine B assay. In kind it is functional. In a few lines:
as §3

Test [9] concerns CNS carcinoma cell. Description: Growth inhibition of human CNS carcinoma cell incubated for 48 hrs by sulforhodamine B assay. The format is functional. The gist of the method:
(§4)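 NCI-60 five-dose screen. Cells in RPMI 1640 with 5% FBS and 2 mM L-glutamine were plated at 5000–40,000 cells/well and preincubated 24 h at 37 °C, 5% CO2. Drugs in DMSO were given at five serial 10-fold or ½-log dilutions for 48 h. Adherent cells fixed with 10% TCA (final); suspension cells fixed after settling. SRB stained; A515. GI50 from [(Ti-Tz)/(C-Tz)]x100 = 50.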

Test [10] in a line: Growth inhibition of human leukemia cell line incubated for 48 hrs by sulforhodamine B assay. The format is functional. To be noted: leukaemia cell line. The gist of the method: as §4
Test [11] concerns Melanoma cell line. Description: Growth inhibition of human Melanoma cell line incubated for 48 hrs by sulforhodamine B assay. The format is functional. The gist of the method:
as §4

Test [12] can be described thus: Growth inhibition of human Renal cancer cell line incubated for 48 hrs by sulforhodamine B assay. In kind it is functional. In a few lines: as §4
Test [13] in a line: Growth inhibition of human Non-small cell lung cancer cell line incubated for 48 hrs by sulforhodamine B assay. In kind it is functional. The gist of the method: as §4
Test [14] concerns TK-10. Put plainly: Growth inhibition of human TK-10 cells incubated for 48 hrs by sulforhodamine B assay. In kind it is functional. The gist of the method: as §3
Test [15] is described as follows: Growth inhibition of human Breast cancer cell line incubated for 48 hrs by sulforhodamine B assay. In kind it is functional. The gist of the method: as §4
The test system of test [16] is Colon cancer cell line. Description: Growth inhibition of human colon cancer cell line incubated for 48 hrs by sulforhodamine B assay. In kind it is functional. In a few lines: as §4
For test [17], the system named is Ovarian cancer cell line. Put plainly: Growth inhibition of human Ovarian cancer cell line incubated for 48 hrs by sulforhodamine B assay. The format is functional. In a few lines: as §4
A short description of test [18]: Growth inhibition of human Prostate tumor cell line incubated for 48 hrs by sulforhodamine B assay. The format is functional. The gist of the method: as §4

Usually GI50 stands for the concentration that inhibits growth by half. As usually defined, the inhibition is the share of the control response that was lost under treatment. One may read the LC50 as the concentration that kills 50% of the test population. Read a low LC50 as a more lethal substance. The TGI is the concentration giving total growth inhibition.

`COc1cc2nc(-c3ccc(Cl)cc3)cc(OCCCN3CCOCC3)c2cc1OC`: the GI50 was 3.64 µM in [1]; 2.06 µM in test [2]; 2.4 µM in test [3]; 2.49 µM in test [4]; > 100 µM in [5]; 1.96 µM in [6]. This molecule yielded a GI50 in test [8] of 1.92 µM. In test [7], the inhibition came out at 50%.

As for `COc1cc2nc(-c3ccc(Cl)cc3)cc(OCCCN3CCCC3)c2cc1OC`, the LC50 is 33.5 µM in test [9]; 32 µM in test [10]; 29.6 µM in test [15]; 39.1 µM in test [16]; 55.1 µM in [17]. Besides, the TGI in [9] came out at 10.1 µM; in test [10], 4.99 µM; in test [11], 4.26 µM; in [12], 7.66 µM; in test [13], 10.4 µM; in [15] it was 5.8 µM. In addition, the TGI in test [16] came out at 8.31 µM; in [17], 14.8 µM; in test [18], 12.1 µM. Moreover, in test [11], the LC50 (50% lethal concentration) came to 14.6 µM. Further, the LC50 (concentration giving 50% net cell kill) in [12] came to 28.9 µM. For the same molecule, the GI50 in test [1] turned out to be 1.93 µM; in [2], 1.73 µM; in test [3], 1.89 µM; in test [14], 2.33 µM; in test [4], 1.33 µM; in [5], 3.36 µM. The GI50 in test [6] turned out to be 1.02 µM; in [8] it was 1.79 µM. In addition, the LC50 (concentration killing 50% of cells) in test [13] turned out to be 39.7 µM; in test [18] it was 39.6 µM. The inhibition in test [7] was found to be 20%.

Regarding `COc1cc2nc(-c3ccc(C(F)(F)F)cc3)cc(OCCCN3CCC(O)CC3)c2cc1OC`, the GI50 in test [1] was found to be 3.18 µM; in test [2], 2.58 µM; in [3], 3.75 µM; in test [14], 11.5 µM; in [4], 2.57 µM; in [5], 10.2 µM. For the same molecule, the GI50 in [6] amounted to 2.97 µM; in test [8], 2.12 µM. In addition, the inhibition in test [7] was 0%.

As to `COc1cc2nc(-c3ccc(Cl)cc3)cc(OCCCN3CCC(O)CC3)c2cc1OC`, the GI50 in [1] worked out at 2.43 µM; in test [2], 1.76 µM; in test [3] it was 1.91 µM; in test [14] it was 2.14 µM; in test [4], 1.6 µM; in test [5] it was 3.22 µM. For the same molecule, the GI50 in [6] is 2.26 µM; in test [8] it was 2.81 µM. In addition, the inhibition in [7] was 20%.

As for `COc1cc2nc(-c3ccc(C(F)(F)F)cc3)cc(OCCCN3CCCC3)c2cc1OC`, the LC50 turned out to be 44.9 µM in test [9]; 81.6 µM in [10]; 40.8 µM in test [15]; 50.4 µM in test [16]; 81 µM in test [17]. In addition, the TGI in test [9] is 11.7 µM; in test [10], 6.17 µM; in test [11], 4.08 µM; in test [12], 10.2 µM; in [13], 12.7 µM; in [15], 6.8 µM. In addition, the TGI in test [16] turned out to be 8.07 µM; in test [17] it was 28.1 µM; in test [18] it was 16.8 µM. The LC50 (50% lethal concentration) in test [11] came out at 23.7 µM. For the same molecule, the LC50 (concentration giving 50% net cell kill) in test [12] was found to be 40.1 µM. Further, the GI50 came out at 0.812 µM in [1]; 1.85 µM in [2]; 1.74 µM in test [3]; 3.24 µM in [14]; 0.976 µM in test [4]; 6.77 µM in test [5]. Also, the GI50 in [6] came out at 0.472 µM; in test [8] it was 1.05 µM. Also, the LC50 (concentration killing 50% of cells) in test [13] was found to be 57.9 µM; in test [18] it was 89.5 µM. Besides, the inhibition in test [7] is 0%.

`COc1cc2nc(-c3ccc(Cl)cc3)cc(OCCCN3CCCCC3)c2cc1OC`: the GI50 amounted to 2.45 µM in [1]; 1.98 µM in test [2]; 2.11 µM in [3]; 3.73 µM in [14]; 1.56 µM in [4]; 4.42 µM in test [5]. Further, the GI50 in test [6] turned out to be 1.31 µM; in test [8], 1.89 µM. Besides, in [7], the inhibition was 20%.

On to `COc1cc2nc(-c3ccc(C(F)(F)F)cc3)cc(OCCCN3CCCCC3)c2cc1OC`, for which the LC50 in [9] amounted to 38.8 µM; in [10] it was 74.8 µM; in [15], 43 µM; in test [16], 40.8 µM; in test [17], 65.5 µM. For the same molecule, the total growth inhibition concentration (TGI) in [9] was 11.9 µM; in [10], 10.3 µM; in [11], 4.14 µM; in test [12], 11 µM; in test [13], 13.8 µM; in test [15], 9.29 µM. The figures for the TGI in test [16], in test [17] and in test [18] were 10.3 µM, 19.7 µM and 13.8 µM, respectively. Further, the LC50 (50% lethal concentration) in test [11] was 19.9 µM. In addition, the LC50 (concentration giving 50% net cell kill) in test [12] was 35 µM. Further, the GI50 was 1.2 µM in test [1]; 1.96 µM in test [2]; 2.15 µM in test [3]; 7.8 µM in [14]; 1.16 µM in test [4]; 8.7 µM in test [5]. The GI50 was determined as 0.454 µM in test [6] and 1.1 µM in test [8]. Besides, the LC50 (concentration killing 50% of cells) in test [13] came out at 50.6 µM; in test [18], 42.2 µM. Besides, the inhibition in test [7] came out at 20%.

Turning to `COc1cc2nc(-c3ccc(C(F)(F)F)cc3)cc(OCCCN3CCOCC3)c2cc1OC`, the GI50 in test [1] amounted to 2.01 µM; in [2] it was 2.46 µM; in test [3], 2.25 µM; in test [14], 13.9 µM; in test [4] it was 1.55 µM; in test [5], 10.5 µM. Besides, the figures for the GI50 in [6] and in test [8] were 0.654 µM and 1.4 µM, respectively. Further, in test [7], the inhibition is 50%.
